Measurements published in ChEMBL document CHEMBL4138134, “Antiplasmodial Chromanes and Chromenes from the Monotypic Plant Species Koeberlinia spinosa” (J Nat Prod, 2018).

Columns and labels:
Plasmodium falciparum = experiment: Antimalarial activity against chloroquine/mefloquine-resistant Plasmodium falciparum Dd2 measured after 72 hrs by SYBR green1 dye based fluorescence assay; format: functional, organism-based
Procedure, shortened: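 Whole-parasite growth inhibition, 72 h treatment, SYBR Green I fluorescence read-out, IC50 derived. Both fractions and isolated compounds were tested on the chloroquine/mefloquine-resistant Dd2 strain. Artemisinin served as positive control.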

A2780 = experiment: Cytotoxicity against human A2780 cells after 2 days by Alamar blue assay; format: cell-based; details: A2780, 48 h
[1] = Plasmodium falciparum, Dd2, 72 h

Compound | IC50 (Plasmodium falciparum; [1]) [µM] | IC50 (A2780) [µM] | IC50 (Plasmodium falciparum) [µM]
C/C(=C/CC/C(C)=C/C(=O)C[C@]1(C)CCc2cc(O)cc(C)c2O1)CO | 24 | > 10 | –
C/C(=C\CC/C(C)=C/C(=O)C[C@]1(C)CCc2cc(O)cc(C)c2O1)CO | > 112 | > 10 | –
C/C(=C\CC/C(C)=C/C(=O)C[C@]1(C)C=Cc2cc(O)cc(C)c2O1)CO | > 112 | > 10 | –
COc1cc(C)c2c(c1)CC[C@@](C)(CC(=O)/C=C(\C)CC/C=C(\C)CO)O2 | 24 | > 10 | –
CC1=CCCC(C)(CC(=O)C[C@]2(C)CCc3cc(O)cc(C)c3O2)OC1 (single isomer, unassigned; diastereomer 2) | – | – | 23
C[C@@H]1CC[C@H]2[C@@H](C)C(=O)O[C@@H]3O[C@@]4(C)CC[C@@H]1[C@]32OO4 [ARTEMISININ] | 0.009 | – | –
C/C(=C\CC/C(C)=C/CC[C@]1(C)C=Cc2cc(O)cc(C)c2O1)CO | – | > 10 | –
C/C(=C/CC/C(C)=C\C(=O)C[C@]1(C)CCc2cc(O)cc(C)c2O1)CO | – | > 10 | –
CC1=CCCC(C)(CC(=O)C[C@]2(C)CCc3cc(O)cc(C)c3O2)OC1 (single isomer, unassigned; diastereomer 1) | – | > 10 | 109
C/C(=C/C(=O)C[C@]1(C)CCc2cc(O)cc(C)c2O1)CC/C=C(\C)CO | – | > 10 | –
